Assay outcomes as filed in PubChem.
Only some compounds are listed: those with a hit (about 1.9% of all), similar ones and a draw of the others.
NPY2 pot ag – human NPY-Y2 potentiation or agonism, primary screen. P49146. cells expressing NPY-Y2, potentiator/agonist read-out. activation, % at 3.6 µM. 0.45% of 220,000 active; in the data active means activation above about 27%;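 further: cells stimulated with NPY near EC25 plus isoproterenol at EC100; 0% = vehicle plus submaximal agonist and 100% = vehicle plus saturating agonist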
Target sequence (P49146 whole entry, looked up): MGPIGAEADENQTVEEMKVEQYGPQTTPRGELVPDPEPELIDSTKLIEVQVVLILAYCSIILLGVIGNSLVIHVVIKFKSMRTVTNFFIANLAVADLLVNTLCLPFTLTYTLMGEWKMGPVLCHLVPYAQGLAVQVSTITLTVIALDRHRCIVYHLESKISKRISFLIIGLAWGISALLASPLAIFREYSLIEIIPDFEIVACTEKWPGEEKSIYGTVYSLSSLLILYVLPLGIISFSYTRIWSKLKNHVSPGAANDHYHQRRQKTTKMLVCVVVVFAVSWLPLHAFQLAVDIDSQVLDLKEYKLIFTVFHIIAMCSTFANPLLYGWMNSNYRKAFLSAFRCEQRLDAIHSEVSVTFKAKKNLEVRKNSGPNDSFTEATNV
NPY Y1 blocker – antagonists of human neuropeptide Y receptor Y1; P25929; HEK293-CNG Y1 cells, membrane potential fluorescence; NPY at EC95, then isoproterenol; inhibition, % at 3.6 µM; 1% of 200,000 active; AID 1040;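 active means inhibition above the campaign mean inhibition of all tested compounds plus 3 SD, cut at about 20% in these data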;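 further: 0% = DMSO wells given NPY plus isoproterenol and 100% = isoproterenol alone without NPY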
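material = HEK293 cells with Y1 receptor plus CNG channel | also added = NPY 25 nM then isoproterenol 1 µM plus Ro 20-1724 25 µM | schedule = dye 3 h, compound 60 min room temperature, stimulation 45 min | measured by = membrane potential fluorescence | benchmarks = high control isoproterenol alone, low control NPY with isoproterenol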
NPY1 pot ag – potentiators or agonists of human neuropeptide Y receptor Y1. AID 1304. activation, % at 3.6 µM. 0.37% of 220,000 active. P25929. NPY-Y1 expressing cells, potentiator/agonist activation; in the data active means activation above about 33%, passing the limit was not always enough;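 further: cells stimulated with NPY at EC10 then isoproterenol at EC100; 0% = low agonist plus stimulus and 100% = saturating agonist plus stimulus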
NPY Y2 blocker – antagonists of human neuropeptide Y receptor Y2; inhibition, % at 2.7 µM; NPY-Y2 expressing cells, antagonist mode; AID 793; 0.99% of 140,000 active; in the data active means inhibition above about 17%;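 further: 0% = vehicle with agonist challenge and 100% = reference antagonist with challenge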
The depositor's hits bear a star; x = no result given.

SMILES | NPY2 pot ag | NPY Y1 blocker | NPY1 pot ag | NPY Y2 blocker
CCOC(=O)c1nc2sc3c(c2c(=O)n1C(C)C(=O)OCC)CCCC3 (centres undefined) | -2 | 9 | -9 | x
Cc1nc(-c2nc(-c3c(C(=O)NNC(=O)Nc4ccccc4)noc3C)cs2)cs1 | -8 | x | -11 | x
N=c1n(CCN2CCCCC2)c2ccccc2n1CC(O)COc1ccccc1 (centres undefined) | -28 | 49* | -75 | 60*
CCOC(=O)C1CCCN(CC(O)COc2ccccc2C(C)=O)C1 (centres undefined) | 37* | -7 | 62* | 2
N/C(=N\OC(=O)c1ccc(Cl)cc1)c1ccc(Cl)cc1 | 3 | 7 | 2 | 0
O=c1c2ccccc2nc(SCc2ccccc2)n1Cc1ccco1 | -8 | -2 | -7 | 2
COc1cccc2sc(N(CCN(C)C)C(=O)/C=C/c3cccs3)nc12 | 100* | -7 | 98* | x
N=c1c(C(=O)NCc2ccco2)cc2c(=O)n3ccccc3nc2n1Cc1ccc(Cl)cc1 | -25 | 36* | 10 | 25*
CN(C(=O)c1ccc2c(c1)SC1=NS(=O)(=O)CCN12)C(c1ccccc1)c1ccccc1 | -20 | 37* | -21 | 22*
O=C1C2C3c4ccccc4C(c4ccccc43)C2c2nc3ccccc3n21 (centres undefined) | -11 | 24* | -18 | 11
CCn1ccnc1CN1CCc2c([nH]c3ccccc23)C1CC(C)C (centres undefined) | -9 | 3 | 9 | x
CCCc1nc2ccccc2c(C(=O)OC(C)C(=O)NCc2ccc3c(c2)OCO3)c1CC (centres undefined) | -2 | 25* | -26 | 19*
CCOC(=O)C1CCCN(CC(O)COc2ccc(OC)cc2C(C)(C)C)C1 (centres undefined) | 49* | -5 | 41* | 2
O=C(CCn1c(=O)[nH]c2ccccc2c1=O)N1CCN(c2cccc(C(F)(F)F)c2)CC1 | -3 | 4 | 10 | 3
CCCn1c(=N)n(CC(O)COc2cccc(C)c2)c2ccccc21 (centres undefined) | -33 | 26* | -25 | 42*
COc1ccccc1Oc1cc(C#N)c(C#N)cc1-n1nnc2ccccc21 | -19 | 46* | -36 | 19*
COc1ccc(N(C)S(=O)(=O)c2cccc(C(=O)Nc3cc(OC)ccc3OC)c2)cc1 | -1 | 6 | -12 | x
Clc1ccc(CSc2nnc(-c3cccnc3)o2)cc1 | -19 | -3 | -16 | 1
COC(=O)c1c(NC(=O)c2c(-c3ccccc3Cl)noc2C)sc2c1CCC2 | -32 | 37* | -25 | 23*
CCc1nc2ccc(C)cc2c(C(=O)NC2CCCCC2C)c1C (centres undefined) | -53 | 64* | -97 | 30*
CCOC(=O)c1c(C)[nH]c(C(=O)COC(=O)/C=C/c2ccc(OCC#N)c(OC)c2)c1C | -4 | -5 | -11 | x
C/C(=N\NC(=O)c1cccc(S(=O)(=O)N2CCOCC2)c1)c1cc2ccccc2o1 | -19 | x | 5 | x
COCCNC(=O)CCCn1c(=O)c2cc(OC)c(OC)cc2n(CC(=O)Nc2ccccc2OC)c1=O | -6 | 21* | -5 | x
O=C(NCCN1CCOCC1)c1cnn2c(-c3ccccc3)cc(-c3ccccc3)nc12 | -20 | 36* | -84 | 20*
CC(=O)N(CCC(Cc1ccccc1)c1ccc2c(c1)OCO2)Cc1ccc(Cl)cc1 (centres undefined) | -18 | 12 | -7 | 9
SMILES | NPY2 pot ag | NPY Y1 blocker | NPY1 pot ag | NPY Y2 blocker
COc1ccc(/C=C/C(=O)N(Cc2cccs2)C2CCS(=O)(=O)C2)cc1 (centres undefined) | 18 | x | 14 | x
CC(C)(C)c1cc(NCCCn2ccnc2)n2ncc(-c3ccc(Cl)cc3)c2n1 | 19 | -4 | 33 | -4
Cc1[nH]c2ccccc2c1/C=N/Nc1ccc([N+](=O)[O-])cc1 | 56* | -15 | 65* | -9
CC1CCCCN1C(=O)COC(=O)/C=C/c1ccc2ccccc2n1 (centres undefined) | 1 | -1 | 0 | x
CN1C=CC=C/C1=C1\SC(=S)N(C2CCCCC2)C1=O | 106* | -10 | 114* | -2
CC(=O)N1CCC2(CC1)C/C(=N\NC(=S)Nc1ccc(C)cc1)c1cc(O)ccc1O2 | -12 | -6 | -14 | x
CCOC(=O)c1c(N)sc2c(OCC)c(Br)ccc12 | -9 | 7 | -23 | 8
O=C(c1ccc2c(c1)OCO2)N(Cc1cccs1)C1(C(=O)NC2CCCCC2)CCCCC1 | -13 | 55* | -10 | 37*
Cc1ccc(NC(=O)C2CCN(S(=O)(=O)c3ccc(F)cc3)CC2)cc1 | 105* | -2 | 113* | 2
CC1Cc2ccccc2N1C(=O)COC(=O)CCc1nc2ccccc2c(=O)[nH]1 (centres undefined) | -10 | -2 | -2 | x
CCOC(=O)CC1COCCN1Cc1cn[nH]c1-c1cc(OC)c(OC)c(OC)c1 (centres undefined) | 1 | x | 6 | x
C=CCN=C1S/C(=C\c2ccc(N(C)C)cc2)C(=O)N1CC=C | -9 | x | 13 | x
CC1(C)C([N+](=O)[O-])C(c2ccc(O)cc2)NC(c2ccc(O)cc2)C1[N+](=O)[O-] (centres undefined) | 35* | 4 | 40* | 1
